Test results: ChEMBL document CHEMBL1687796, “Synthesis and spectrum of the neoglycoside ACHN-490” (2010)

Key:
[1] = system: Staphylococcus aureus; assay: Antibacterial activity against aminoglycoside-resistant Staphylococcus aureus expressing APH(2'') + AAC(6') by broth microdilution method; assay type: functional
Summary of the method: (§1)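 MICs were measured by broth microdilution following CLSI guidance. The strains formed a 25-strain screening panel with diverse aminoglycoside resistance mechanisms. The panel included Gram-negative and S. aureus strains carrying key aminoglycoside-modifying enzymes, strains with altered permeability or efflux, and an armA ribosomal methyltransferase strain.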

[2] = system: Acinetobacter; assay: Antibacterial activity against aminoglycoside-resistant Acinetobacter spp. expressing APH(3')-6 by broth microdilution method; assay type: functional
Summary of the method: (§2)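 Clinical aminoglycoside-resistant isolates were each carrying a single aminoglycoside-modifying enzyme. […] MICs were determined by CLSI broth microdilution.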

[3] = system: Acinetobacter baumannii; assay: Antibacterial activity against aminoglycoside-susceptible Acinetobacter baumannii by broth microdilution method; assay type: functional
[4] = system: Acinetobacter baumannii; assay: Antibacterial activity against Acinetobacter baumannii ATCC 19606 by broth microdilution method; assay type: functional; conditions: ATCC 19606 = CIP 70.34 = JCM 6841; summary of the method: as §1
[5] = system: Acinetobacter calcoaceticus; assay: Antibacterial activity against aminoglycoside-resistant Acinetobacter calcoaceticus expressing AAC(6')-1 by broth microdilution method; assay type: functional; summary of the method: as §2
[6] = system: Pseudomonas aeruginosa; assay: Antibacterial activity against Pseudomonas aeruginosa ATCC 27853 by broth microdilution method; assay type: functional
[7] = system: Pseudomonas aeruginosa; assay: Antibacterial activity against wild type Pseudomonas aeruginosa expressing efflux pump by broth microdilution method; assay type: functional
Summary of the method: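 MIC was determined by CLSI broth microdilution, read in μg/ml. The strain came from a 25-strain screening panel with diverse aminoglycoside resistance mechanisms. The panel included strains with changes in permeability or efflux, key aminoglycoside-modifying enzymes and an armA methyltransferase strain.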

[8] = system: Pseudomonas aeruginosa; assay: Antibacterial activity against efflux pump deficient Pseudomonas aeruginosa by broth microdilution method; assay type: functional
[9] = system: Pseudomonas aeruginosa; assay: Antibacterial activity against Pseudomonas aeruginosa expressing mexXY operon by broth microdilution method; assay type: functional; summary of the method: as §1
[10] = system: Pseudomonas aeruginosa; assay: Antibacterial activity against Pseudomonas aeruginosa expressing ANT(4')-2 by broth microdilution method; assay type: functional; summary of the method: as §1
[11] = system: Pseudomonas aeruginosa; assay: Antibacterial activity against Pseudomonas aeruginosa expressing AAC(3)-1 by broth microdilution method; assay type: functional
[12] = system: Pseudomonas aeruginosa; assay: Antibacterial activity against Pseudomonas aeruginosa expressing AAC(6')-2 by broth microdilution method; assay type: functional
[13] = system: Citrobacter; assay: Antibacterial activity against Citrobacter spp. by broth microdilution method; assay type: functional
Summary of the method: (§3)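 MICs were determined by CLSI broth microdilution against clinical isolate panels that included aminoglycoside-resistant isolates. […] MIC90 was derived per group and not calculated when n was <10. Imipenem, ceftobiprole, ciprofloxacin and tigecycline MICs were also determined for the resistant isolates.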

[14] = system: Escherichia coli; assay: Antibacterial activity against Escherichia coli by broth microdilution method; assay type: functional; summary of the method: as §3
[15] = system: Enterobacter sp.; assay: Antibacterial activity against Enterobacter spp. by broth microdilution method; assay type: functional; summary of the method: as §3
[16] = system: Klebsiella sp.; assay: Antibacterial activity against Klebsiella spp. by broth microdilution method; assay type: functional; summary of the method: as §3
[17] = system: Proteus mirabilis; assay: Antibacterial activity against Proteus mirabilis by broth microdilution method; assay type: functional; summary of the method: as §3
[18] = Antibacterial activity against indole positive Proteae by broth microdilution method; assay type: functional; summary of the method: as §3
[19] = system: Serratia sp.; assay: Antibacterial activity against Serratia spp. by broth microdilution method; assay type: functional; summary of the method: as §3
[20] = system: Staphylococcus sp.; assay: Antibacterial activity against Staphylococcus spp. by broth microdilution method; assay type: functional; summary of the method: as §3
[21] = system: Acinetobacter sp.; assay: Antibacterial activity against Acinetobacter spp. by broth microdilution method; assay type: functional; summary of the method: as §3
[22] = system: Pseudomonas aeruginosa; assay: Antibacterial activity against Pseudomonas aeruginosa by broth microdilution method; assay type: functional; summary of the method: as §3
[23] = system: Klebsiella pneumoniae; assay: Antibacterial activity against aminoglycoside-resistant Klebsiella pneumoniae expressing AAC(3)-1 by broth microdilution method; assay type: functional; summary of the method: as §2
[24] = system: Citrobacter freundii; assay: Antibacterial activity against aminoglycoside-resistant Citrobacter freundii expressing AAC(3)-2 by broth microdilution method; assay type: functional; summary of the method: as §2
[25] = system: Klebsiella aerogenes; assay: Antibacterial activity against aminoglycoside-resistant Enterobacter aerogenes expressing AAC(3)-2 by broth microdilution method; assay type: functional; summary of the method: as §2
[26] = system: Enterobacter cloacae; assay: Antibacterial activity against aminoglycoside-resistant Enterobacter cloacae expressing AAC(3)-2 by broth microdilution method; assay type: functional; summary of the method: as §2
[27] = system: Escherichia coli; assay: Antibacterial activity against aminoglycoside-resistant Escherichia coli expressing AAC(3)-2 by broth microdilution method; assay type: functional; summary of the method: as §2
[28] = system: Klebsiella oxytoca; assay: Antibacterial activity against aminoglycoside-resistant Klebsiella oxytoca expressing AAC(3)-2 by broth microdilution method; assay type: functional; summary of the method: as §2
[29] = system: Klebsiella pneumoniae; assay: Antibacterial activity against aminoglycoside-resistant Klebsiella pneumoniae expressing AAC(3)-2 by broth microdilution method; assay type: functional; summary of the method: as §2
[30] = system: Serratia liquefaciens; assay: Antibacterial activity against aminoglycoside-resistant Serratia liquefaciens expressing AAC(3)-2 by broth microdilution method; assay type: functional; summary of the method: as §2
[31] = system: Escherichia coli; assay: Antibacterial activity against aminoglycoside-resistant Escherichia coli expressing AAC(3)-4 by broth microdilution method; assay type: functional; summary of the method: as §2
[32] = system: Klebsiella pneumoniae; assay: Antibacterial activity against aminoglycoside-resistant Klebsiella pneumoniae expressing AAC(3)-4 by broth microdilution method; assay type: functional; summary of the method: as §2
[33] = system: Citrobacter freundii; assay: Antibacterial activity against aminoglycoside-resistant Citrobacter freundii expressing AAC(6')-1 by broth microdilution method; assay type: functional; summary of the method: as §2
[34] = system: Klebsiella aerogenes; assay: Antibacterial activity against aminoglycoside-resistant Enterobacter aerogenes expressing AAC(6')-1 by broth microdilution method; assay type: functional; summary of the method: as §2
[35] = system: Enterobacter cloacae; assay: Antibacterial activity against aminoglycoside-resistant Enterobacter cloacae expressing AAC(6')-1 by broth microdilution method; assay type: functional; summary of the method: as §2
[36] = system: Escherichia coli; assay: Antibacterial activity against aminoglycoside-resistant Escherichia coli expressing AAC(6')-1 by broth microdilution method; assay type: functional; summary of the method: as §2
[37] = system: Klebsiella oxytoca; assay: Antibacterial activity against aminoglycoside-resistant Klebsiella oxytoca expressing AAC(6')-1 by broth microdilution method; assay type: functional; summary of the method: as §2
[38] = system: Klebsiella pneumoniae; assay: Antibacterial activity against aminoglycoside-resistant Klebsiella pneumoniae expressing AAC(6')-1 by broth microdilution method; assay type: functional; summary of the method: as §2
[39] = system: Serratia marcescens; assay: Antibacterial activity against aminoglycoside-resistant Serratia marcescens expressing AAC(6')-1 by broth microdilution method; assay type: functional; summary of the method: as §2
[40] = system: Staphylococcus aureus; assay: Antibacterial activity against aminoglycoside-resistant Staphylococcus aureus expressing ANT(4',4'')-2 by broth microdilution method; assay type: functional; summary of the method: as §2
[41] = system: Staphylococcus epidermidis; assay: Antibacterial activity against aminoglycoside-resistant Staphylococcus epidermidis expressing ANT(4',4'')-2 by broth microdilution method; assay type: functional; summary of the method: as §2
[42] = system: Staphylococcus aureus; assay: Antibacterial activity against aminoglycoside-resistant Staphylococcus aureus expressing APH(2'') + AAC(6')-1 by broth microdilution method; assay type: functional; summary of the method: as §2
[43] = system: Staphylococcus epidermidis; assay: Antibacterial activity against aminoglycoside-resistant Staphylococcus epidermidis expressing APH(2'') + AAC(6')-1 by broth microdilution method; assay type: functional; summary of the method: as §2
[44] = system: Acinetobacter baumannii; assay: Antibacterial activity against aminoglycoside-resistant Acinetobacter baumannii expressing […] by broth microdilution method; assay type: functional; summary of the method: as §2
[45] = system: Acinetobacter baumannii; assay: Antibacterial activity against aminoglycoside-resistant Acinetobacter baumannii expressing ANT(2'')-1 by broth microdilution method; assay type: functional; summary of the method: as §2
[46] = system: Acinetobacter baumannii; assay: Antibacterial activity against aminoglycoside-resistant Acinetobacter baumannii expressing APH(3')-6 by broth microdilution method; assay type: functional; summary of the method: as §2
[47] = system: Pseudomonas aeruginosa; assay: Antibacterial activity against aminoglycoside-resistant Pseudomonas aeruginosa expressing AAC(6')-2 by broth microdilution method; assay type: functional; summary of the method: as §2
[48] = system: Pseudomonas aeruginosa; assay: Antibacterial activity against aminoglycoside-resistant Pseudomonas aeruginosa expressing ANT(2'')-1 by broth microdilution method; assay type: functional; summary of the method: as §2
[49] = system: Staphylococcus epidermidis; assay: Antibacterial activity against aminoglycoside-resistant Staphylococcus epidermidis expressing APH(3')-3 by broth microdilution method; assay type: functional
[50] = system: Klebsiella pneumoniae; assay: Antibacterial activity against Klebsiella pneumoniae ATCC 10031 by broth microdilution method; assay type: functional; summary of the method: as §1
[51] = system: Escherichia coli; assay: Antibacterial activity against aminoglycoside-resistant Escherichia coli expressing ANT(6')-1 by broth microdilution method; assay type: functional; summary of the method: as §2
[52] = system: Escherichia coli; assay: Antibacterial activity against Escherichia coli ATCC 25922 by broth microdilution method; assay type: functional; summary of the method: as §1
[53] = system: Escherichia coli; assay: Antibacterial activity against aminoglycoside-resistant Escherichia coli expressing ANT(2'')-1 by broth microdilution method; assay type: functional; summary of the method: as §2
[54] = system: Escherichia coli; assay: Antibacterial activity against aminoglycoside-resistant Escherichia coli expressing ANT(3)-2 by broth microdilution method; assay type: functional; summary of the method: as §2
[55] = system: Escherichia coli; assay: Antibacterial activity against aminoglycoside-resistant Escherichia coli expressing armA methylase by broth microdilution method; assay type: functional; summary of the method: as §1
[56] = system: Serratia marcescens; assay: Antibacterial activity against aminoglycoside-resistant Serratia marcescens expressing ANT(2''), AAC(6') by broth microdilution method; assay type: functional; summary of the method: as §1
[57] = system: Staphylococcus aureus; assay: microbe, parasite or virus in culture
[58] = system: Staphylococcus aureus; assay: microbe, parasite or virus in culture; conditions: ATCC 29213
[59] = system: Staphylococcus aureus; assay: microbe, parasite or virus in culture; remark: listed apart in the source
[60] = system: Escherichia coli; assay: Antibacterial activity against aminoglycoside-resistant Escherichia coli expressing AAC(3)-2 by broth microdilution method
[61] = system: Escherichia coli; assay: Antibacterial activity against aminoglycoside-resistant Escherichia coli expressing AAC(6')-1 by broth microdilution method
[62] = system: Escherichia coli; assay: Antibacterial activity against aminoglycoside-resistant Escherichia coli expressing APH(3')-1b by broth microdilution method
[63] = system: Escherichia coli; assay: Antibacterial activity against aminoglycoside-resistant Escherichia coli expressing AAC(3)-IVa by broth microdilution method
[64] = system: Providencia stuartii; assay: Antibacterial activity against aminoglycoside-resistant Providencia stuartii expressing AAC(2')-1 by broth microdilution method

GENTAMICIN
2 µg/mL: MIC [9]
16 µg/mL: MIC [4] | MIC [31] | MIC [32] | MIC [44]
> 64 µg/mL: MIC [1] | MIC50 [13] | MIC90 [14] | MIC90 [15] | MIC90 [16] | MIC90 [17] | MIC50 [18] | MIC90 [20] | MIC50 [21] | MIC90 [21] | MIC50 [22] | MIC90 [22] | MIC [45] | MIC [53] | MIC [54] | MIC [55]
32 µg/mL: MIC [12] | MIC50 [15] | MIC50 [16] | MIC50 [17] | MIC50 [20] | MIC [23]
1 µg/mL: MIC [2] | MIC [3] | MIC [6] | MIC [7] | MIC [33] | MIC [34] | MIC [35] | MIC [36] | MIC [37] | MIC [38] | MIC [39] | MIC [40] | MIC [41] | MIC [49] | MIC [52]
56 µg/mL: MIC [48]
64 µg/mL: MIC [11] | MIC50 [14] | MIC50 [19] | MIC [47]
62 µg/mL: MIC [24] | MIC [25] | MIC [26] | MIC [27] | MIC [28] | MIC [29] | MIC [30]
0.125 µg/mL: MIC [8] | MIC [50]
50 µg/mL: MIC [42] | MIC [43]
8 µg/mL: MIC [5]
4 µg/mL: MIC [10] | MIC [46] | MIC [51] | MIC [56]

CN[C@@H]1[C@@H](O)[C@@H](O[C@@H]2[C@@H](O)[C@H](O[C@H]3OC(CN)=CC[C@H]3N)[C@@H](N)C[C@H]2N)OC[C@]1(C)O [SISOMICIN]
0.25 µg/mL: MIC [50] | MIC [57] | MIC [62]
32 µg/mL: MIC [5] | MIC [11] | MIC [12] | MIC [61] | MIC [63]
64 µg/mL: MIC [53] | MIC [64]
0.125 µg/mL: MIC [8]
> 64 µg/mL: MIC [1] | MIC [55] | MIC [60]
8 µg/mL: MIC [4] | MIC [56]
1 µg/mL: MIC [7] | MIC [9] | MIC [10] | MIC [59]
0.5 µg/mL: MIC [2] | MIC [3] | MIC [6] | MIC [52] | MIC [58]
